# pIC50: −log10 of the molar value. The source made the active and inactive calls. No cut-off for these calls is given here.
# What was measured:
# Melanocortin receptor 4 [1] = biological target: T1, Melanocortin receptor 4 (Homo sapiens, UniProt P32245); test: Agonist activity at human MC4R expressed in HEK293 cells assessed as increase in cAMP production at 10^-7 to 10^-12 M after 15 mins by chemiluminescent assay; type: functional, cell-based
# How it was run: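 HEK293/hMC4R cells in DMEM with 10% SCS, seeded 3 days ahead. Cells pre-incubated 10 min at 37°C with 1mM IBMX, then 8 ligand concentrations given for 15 min at 37°C. Lysed 25 min at 37°C. cAMP measured by competitive chemiluminescent immunoassay (AP conjugate, anti-cAMP antibody) against a same-run standard curve, basal subtracted. Triplicate wells, 3 experiments.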
# Melanocortin receptor 4 [2] = biological target: T1, Melanocortin receptor 4; test: Agonist activity at of human MC4R expressed in HEK293 cells assessed as cAMP level at 10^-7 to 10^-12 M after 15 mins by chemiluminescent assay relative to 5% forskolin response; type: functional, cell-based
# How it was run: (§1)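 Same cAMP immunoassay in HEK293/hMC4R cells (1mM IBMX, 15 min ligand at 37°C, basal subtracted). For each ligand, the concentration giving cAMP at 5%, 10% or 25% of the 10 μM forskolin maximum was found. Receptor occupancy there was computed as [RL] = Bmax × [L]/([L] + Kd), with Kd from the Eu-NDP-α-MSH competition binding assays.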
# Melanocortin receptor 4 [3] = biological target: T1, Melanocortin receptor 4; test: Displacement of Eu-NDP-alpha-MSH from human MC4R expressed in HEK293 cells after 2 hrs by time resolved fluorescence assay; type: cell-based
# Melanocortin receptor 4 [4] = biological target: T1, Melanocortin receptor 4; test: Agonist activity at of human MC4R expressed in HEK293 cells assessed as cAMP level at 10^-7 to 10^-12 M after 15 mins by chemiluminescent assay relative to 10% forskolin response; type: functional, cell-based; how it was run: as §1
# T1 sequence (P32245 whole entry): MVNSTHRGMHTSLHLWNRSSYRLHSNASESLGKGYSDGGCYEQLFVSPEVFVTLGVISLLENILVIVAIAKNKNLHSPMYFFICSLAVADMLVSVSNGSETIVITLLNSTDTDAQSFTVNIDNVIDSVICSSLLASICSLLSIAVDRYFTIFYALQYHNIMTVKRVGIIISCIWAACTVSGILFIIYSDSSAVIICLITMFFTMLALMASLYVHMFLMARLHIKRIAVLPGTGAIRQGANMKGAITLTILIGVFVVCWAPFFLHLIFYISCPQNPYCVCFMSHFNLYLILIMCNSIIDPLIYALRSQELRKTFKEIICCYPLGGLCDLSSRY
Structure (SMILES),Activity (Melanocortin receptor 4 [1]),Activity (Melanocortin receptor 4 [2]),pIC50 (Melanocortin receptor 4 [3]),Activity (Melanocortin receptor 4 [4])
C#CCCCC(=O)N[C@@H](Cc1cnc[nH]1)C(=O)N[C@H](Cc1ccccc1)C(=O)N[C@@H](CCCNC(=N)N)C(=O)N[C@@H](Cc1c[nH]c2ccccc12)C(=O)Nc1cn(CC(=O)NCCCC(CCCNC(=O)Cn2cc(NC(=O)[C@H](Cc3c[nH]c4ccccc34)NC(=O)[C@H](CCCNC(=N)N)NC(=O)[C@@H](Cc3ccccc3)NC(=O)[C@H](Cc3cnc[nH]3)NC(=O)CCC#C)nn2)(NC(=O)CNC(C)=O)C(=O)NCCC(N)=O)nn1 (some centres not stated),Active,12000 pmol,6.51,45000 pmol
C#CCCCC(=O)N[C@@H](Cc1cnc[nH]1)C(=O)N[C@H](Cc1ccccc1)C(=O)N[C@@H](CCCNC(=N)N)C(=O)N[C@@H](Cc1c[nH]c2ccccc12)C(=O)Nc1cn(CC(=O)NCCCC(CCCNC(=O)Cn2cc(NC(=O)[C@H](Cc3c[nH]c4ccccc34)NC(=O)[C@H](CCCNC(=N)N)NC(=O)[C@@H](Cc3ccccc3)NC(=O)[C@H](Cc3cnc[nH]3)NC(=O)CCC#C)nn2)(NC(=O)CNC(=O)Cn2cc(NC(=O)[C@H](Cc3c[nH]c4ccccc34)NC(=O)[C@H](CCCNC(=N)N)NC(=O)[C@@H](Cc3ccccc3)NC(=O)[C@H](Cc3cnc[nH]3)NC(=O)CCC#C)nn2)C(=O)NCCC(N)=O)nn1 (some centres not stated),Active,14000 pmol,,75000 pmol

# Source: ChEMBL document CHEMBL1833902, “Design, synthesis, and biological studies of efficient multivalent melanotropin ligands: tools toward melanoma diagnosis and treatment” (J Med Chem, 2011)
